Source: PubChem BioAssay (Johns Hopkins Ion Channel Center)
This is a sample that favours compounds with a hit; in the whole collection about 3.5% have one here.
RGS4 act – potentiators or activators of RGS4; AID 463111; HEK293 M3R/inducible RGS4, carbachol calcium flux Fluo4; hits give low values; 0.92% of 310,000 active; B-score at 10 µM;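 active = B-score of the integrated calcium signal more than 4 SD below the library mean, with starting fluorescence not abnormally high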;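 also: negative B-score means reduced calcium response which marks RGS4 activation or potentiation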
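System: HEK293 FlpIn-TREx cells, stable M3R, doxycycline-inducible RGS4. Timing: overnight RGS4 induction, 30 min dye load 37 °C, 20 min compound RT. Also added: carbachol, ECmax concentration. Measured by: Fluo4 fluorescence kinetic imaging of calcium. Evaluation: integrated calcium ratio converted to B score.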
MrgX1 allo act – allosterically activates human MrgX1 receptor signaling. B-score at 10 µM. MrgX1-HEK293, Fluo-4 calcium flux, FDSS; hits give high values. 0.63% of 310,000 active. AID 588675;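 active = plate-corrected calcium response at least 3 library SD above typical, normal starting fluorescence, not activating the receptor alone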;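 also: compound read alongside a low EC10 to EC30 dose of BAM8-22 agonist; peak minus trough fluorescence over baseline measured at the second addition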
Target sequence (Q96LB2 whole entry, looked up): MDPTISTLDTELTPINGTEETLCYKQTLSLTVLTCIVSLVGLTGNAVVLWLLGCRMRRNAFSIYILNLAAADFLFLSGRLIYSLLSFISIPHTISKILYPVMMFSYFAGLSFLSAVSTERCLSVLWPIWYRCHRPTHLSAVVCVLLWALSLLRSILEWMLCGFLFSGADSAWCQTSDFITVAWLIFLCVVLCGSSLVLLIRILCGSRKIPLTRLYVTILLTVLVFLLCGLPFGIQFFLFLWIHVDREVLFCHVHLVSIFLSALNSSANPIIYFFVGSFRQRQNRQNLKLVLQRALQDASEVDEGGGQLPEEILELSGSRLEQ
MrgX1 agonist – human MrgX1 receptor agonism, primary screen. MrgX1-HEK293 cells, Fluo-4 calcium fluorescence, agonist mode; hits give high values. B-score at 10 µM. 0.44% of 310,000 active;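 active = calcium response B-score plate-corrected fluorescence ratio at least 3 library SD, with starting fluorescence B-score inside 5 SD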
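Assay system: MrgX1-expressing HEK293 cells / Amount: fifteen thousand cells per well / Doses: test compound in the initial addition of three / Timing: cells plated overnight, dye loaded 0.5 h 37 °C, 0.5 h room temperature / Technique: kinetic calcium dye fluorescence, Fluo-4 NW / Control set: positive and negative controls per plate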
MrgX1 antagonist – antagonists of human MrgX1 receptor | Q96LB2 | MRGX1-HEK293 calcium flux, Fluo-4, BAM8-22 antagonism; hits give low values | B-score at 10 µM | 1.3% of 310,000 active | AID 588676;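 active = calcium-response B-score plate-corrected more than 3 library SD below zero, starting fluorescence within 5 deviations, no agonist response on first addition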;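 also: peak minus trough fluorescence over baseline after final BAM8-22 challenge near maximal dose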
RGS4 block – inhibitors of human RGS4 | 0.45% of 310,000 active | B-score at 10 µM | AID 463165 | P49798 | HEK293 M3R/RGS4 inducible, Fluo-4 calcium flux; hits give high values; triggered by carbachol at its EC20;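 active = B-score, a plate-corrected calcium signal, over three deviations above library mean, with baseline fluorescence within five deviations of library mean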;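 also: RGS4 expression induced by doxycycline in cells with stable M3 receptor; B-score is computed from the integrated fluorescence ratio over baseline after carbachol; higher B-score means a larger calcium signal and so more RGS4 inhibition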
Target sequence (P49798 whole entry, looked up): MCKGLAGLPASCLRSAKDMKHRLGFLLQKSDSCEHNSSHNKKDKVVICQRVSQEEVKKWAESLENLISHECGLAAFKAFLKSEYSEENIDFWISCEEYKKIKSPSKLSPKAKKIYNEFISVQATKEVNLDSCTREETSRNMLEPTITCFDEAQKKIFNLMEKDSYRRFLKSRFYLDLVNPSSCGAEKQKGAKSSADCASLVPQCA
Starred values were filed as active, the others as inactive; i = inactive; x = no result shown; ! = not confirmed by another sample.

SMILES	RGS4 act	MrgX1 allo act	MrgX1 agonist	MrgX1 antagonist	RGS4 block
CCOC(=O)CSc1nc2cc3c(cc2cc1C#N)OCO3	x	i	i	i	x
Cn1c(=O)cc(OCC(=O)NCCc2ccc(Cl)cc2)c2ccccc21	i	i	i	i	i
O=[N+]([O-])c1ccc2oc(C(O)c3cccc(Cl)c3)cc2c1 (configuration not stated)	i	8.5*	i	i	i
CC(=O)c1ccc(NC(=S)NC(NC(=O)c2ccco2)C(Cl)(Cl)Cl)cc1 (configuration not stated)	i	7.6*	i	i	i
O=C(NC(=S)Nc1cc(Cl)ccc1N1CCOCC1)c1ccc(-c2cccc(Cl)c2)o1	i	i	i	i	i
CCOC(=O)Nc1ccc2c(c1)N(C(=O)N1CCN(C)CC1)c1ccccc1S2	-7.3*	i	i	i	i
CN(C(=O)c1cc(COc2ccc(F)cc2Cl)on1)C1CCCc2ccccc21 (configuration not stated)	-7.2*	i	i	i	i
Cc1nn(-c2ccccc2)c(C)c1-c1cc(C(=O)N/N=C/c2ccc(O)cc2)[nH]n1	-7.1*	i	i	i	i
O=c1ccc2cc3c4c(c2o1)CCCN4CCC3	-7.4*	i	i	i	i
CC(/C=N/n1c(-c2ccccc2)n[nH]c1=S)=C\c1ccco1	-7.2*	i	i	i	i
Cc1nn(CC(=O)NCc2ccco2)c(C)c1[N+](=O)[O-]	i	i	i	i	i
CCCCN(CCCC)C(=O)C1CC=CCC1C(=O)O (configuration not stated)	i	i	i	-5.9*	i
CC1CCCN(C(=O)c2ccc3c(c2NCCO)C(=O)c2ccccc2C3=O)C1 (configuration not stated)	i	8*	i	i	i
CC(C)[C@H](NC(=O)[C@H](CCCN=C(N)N)NC(=O)NC(Cc1ccccc1)C(=O)O)C(=O)NC(C=O)CCCN=C(N)N (some centres not stated)	i	i	46*	i	i
Cc1ccc(C(=O)c2c(C)oc3c2C(=O)C(=O)c2ccccc2-3)cc1	-7.5*	i	i	i	i
CCC(C)NC(=O)c1c(N)n(/N=C/c2cccnc2)c2nc3ccccc3nc12 (configuration not stated)	i	i	i	i	i
S=c1[nH]nc(-c2ccncc2)n1/N=C/C=C/c1ccco1	i	i	i	i	i
COc1ccc(CCNC(=O)c2csc3c2CCCC3)cc1	i	i	i	i	i
c1ccc(Nc2ccc3c4c(cccc24)CC3)cc1	i	i	i	i	i
COc1cc(NC(=O)c2ccc(-c3cccc([N+](=O)[O-])c3)o2)ccc1NC(=O)C(C)C	i	i	i	i	i
O=C1NC(=S)N/C1=C/c1cc([N+](=O)[O-])ccc1O	i	12*	i	i	i
CCN(CC)CCOc1ccc2c(c1)C(=NO)c1cc(OCCN(CC)CC)ccc1-2	i	i	i	i	i
CC(=O)N1N=C(c2cccc(Cl)c2)OC1c1ccc(C(C)C)cc1 (configuration not stated)	i	i	i	i	i
C=CCc1ccccc1OCC(=O)NNC(=S)NCc1ccccc1	-7*	i	i	i	i
C/C(=N\N(Cc1ccccc1)c1ccccc1)c1ccncc1	-9.2*	i	i	i	i
SMILES	RGS4 act	MrgX1 allo act	MrgX1 agonist	MrgX1 antagonist	RGS4 block
COc1ccc(Nc2nc(N)c([N+](=O)[O-])c(NC3CCCCC3)n2)cc1	-9.4*	i	i	i	i
O=C(NCCN1C(=O)S/C(=C\c2ccc(OC(F)F)cc2)C1=O)[C@@H]1CCCN1C(=O)c1cccs1	i	8.2*	i	i	i
O=C(O)/C=C/c1coc2ccccc2c1=O	i	i	i	i	i
CCOC(=O)CN(C(=O)CNC(=O)c1ccco1)C(C(=O)NC1CCCC1)c1ccccc1OCC (configuration not stated)	i	i	i	-5.4*	i
Cc1cc(/C=C2\SC(=S)N(Cc3ccco3)C2=O)c(C)n1-c1cccnc1	i	x	x	x	i
CCc1ccccc1Nc1nc(N)nc(COC(=O)CCS(=O)(=O)c2ccccc2)n1	i	i	i	i	i
O=C(N1CCN(c2ccccn2)CC1)N1c2ccccc2Sc2ccccc21	-7.4*	i	i	i	i
CCOC(=O)COn1c(=O)c(=O)n(O)c2ccccc21	i	i	i	i	i
CC12COC3(C(=O)Nc4ccccc4F)CC1CCC32C (configuration not stated)	i	i	i	i	i
CCCc1cc(C(=O)Nc2ccc(C(=O)c3ccc(F)cc3)cc2)n(C)n1	i	i	i	-6.9*	i
CCN(/N=C/C=C/c1ccccc1)c1cc(=O)n(C)c(=O)[nH]1	i	i	i	-5.6*	i
c1ccc(-c2nc3ccccn3c2NCc2ccc3c(c2)OCO3)cc1	i	i	i	i	i
N#C/C(C(N)=O)=c1/ccc2c(c1)N1C3=C(CCCC3)CC3CCCCC31N=2 (configuration not stated)	-8.8*	i	i	i	i
COc1ccc(N(CC(=O)N/N=C/c2cc3ccc(OC)cc3nc2Cl)S(=O)(=O)c2ccccc2)cc1	i	9.1*	i	i	i
CCCc1cc(=O)n2[nH]c(-c3cccc(Br)c3)cc2n1	i	i	i	i	i
O=C(O)COc1cccc(/C=C2/SC(=S)N(Cc3ccccc3)C2=O)c1	i	i	i	i	5.7*
Cc1ccc(/C=C/C(=O)O)cc1S(=O)(=O)NCCCO	i	i	i	i	i
O=[N+]([O-])c1cc(Br)c2nsnc2c1N1CCOCC1	i	i	59*	i	i
O=c1oc2ccccc2cc1-c1nc2c(s1)CCc1ccccc1-2	i	i	i	-6.8*	i
O=C(COC(=O)c1ccc(-c2ccc([N+](=O)[O-])cc2)o1)NC(=O)NC1CCCCC1	-7*	i	i	i	i
Clc1ccc(-n2nnnc2-c2cnc(-c3ccncc3)nc2-c2cccs2)cc1	i	i	i	i	i
Cc1nnc(SCC(=O)N2CC(=O)Nc3ccccc32)n1Cc1ccccc1	i	i	i	i	i
COc1ccccc1CNc1ncccn1	i	i	i	i	i
O=P(CCCCCCCCCP(=O)(c1ccccc1)c1ccccc1)(c1ccccc1)c1ccccc1	-7*	i	i	i	i
COc1cccc(CN2CCCC(C(=O)c3ccc4c(c3)OCO4)C2)c1O (configuration not stated)	i	i	i	i	i
Cc1ccccc1-c1nnc(CS(=O)(=O)c2ccccc2)o1	i	i	i	i	i
CC1=C(SCCC#N)S/C(=C2\SC(C)=C(SCCC#N)S2)S1	i	i	i	-5.2*	i
